Results from ChEMBL document CHEMBL4406859, “Antitumor and antiviral activities of 4-substituted 1,2,3-triazolyl-2,3-dibenzyl-L-ascorbic acid derivatives” (Eur J Med Chem, 2019).
Active and inactive are the calls of the source. The calls are words filed in the database; no cut-off is given here.

Key:
A549 = experiment: Antiproliferative activity against human A549 cells assessed as reduction in cell viability incubated for 72 hrs by MTT assay; format: functional, cell-based; conditions: A549, 72 h
How it was run: (§1)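 Cells (ATCC) grown in DMEM with 10 FBS, penicillin/streptomycin, 2 mM glutamine, 37 °C, 5 CO2. 5000 cells/well seeded; after 24 h, freshly prepared dilutions at five concentrations (0.01–100 μM) added for 72 h. MTT read-out; absorbance converted to percentage growth by NIH formulas. Two experiments in quadruplicate; IC50 by linear regression.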

CFPAC-1 = experiment: Antiproliferative activity against human CFPAC-1 cells assessed as reduction in cell viability incubated for 72 hrs by MTT assay; format: functional, cell-based; conditions: Homo sapiens, CFPAC-1, 72 h; read-out: IC50; how it was run: as §1
HCT-116 = experiment: Antiproliferative activity against human HCT116cells assessed as reduction in cell viability incubated for 72 hrs by MTT assay; format: functional, cell-based; conditions: HCT-116, 72 h; how it was run: as §1
HeLa = experiment: Antiproliferative activity against human HeLa cells assessed as reduction in cell viability incubated for 72 hrs by MTT assay; format: functional, cell-based; how it was run: as §1
HepG2 = experiment: Antiproliferative activity against human HepG2 cells assessed as reduction in cell viability incubated for 72 hrs by MTT assay; format: functional, cell-based; conditions: HepG2, 72 h; how it was run: as §1
MCF7 = experiment: Antiproliferative activity against human MCF7 cells assessed as reduction in cell viability incubated for 72 hrs by MTT assay; format: functional, cell-based; conditions: MCF7, 72 h; how it was run: as §1
SW-620 = experiment: Antiproliferative activity against human SW620 cells assessed as reduction in cell viability incubated for 72 hrs by MTT assay; format: functional, cell-based; conditions: SW-620, 72 h; how it was run: as §1
HFF = experiment: Cytotoxicity against human HFF cells assessed as reduction in cell viability incubated for 72 hrs by MTT assay; format: cell-based; how it was run: as §1
Cytomegalovirus [1] = experiment: Antiviral activity against Cytomegalovirus AD169 infected in human HELF cells assessed as reduction in virus-induced cytopathogenicity incubated for 7 days by Giemsa staining based microscopic analysis; format: functional, organism-based; conditions: Human betaherpesvirus 5, AD169, HELF, 168 h
How it was run: (§2)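 Confluent HEL fibroblasts infected with CMV (Davis or AD-169) at 100 PFU/well for 2 h. Residual virus removed, then medium with graded compound concentrations added (duplicate). Incubated 7 days at 37 °C. Cytopathogenicity scored microscopically after ethanol fixation and Giemsa staining. EC50 read from plots of % cytopathogenicity versus concentration.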

Cytomegalovirus [2] = experiment: Antiviral activity against Cytomegalovirus Davis infected in human HELF cells assessed as reduction in virus-induced cytopathogenicity incubated for 7 days by Giemsa staining based microscopic analysis; format: functional, organism-based; conditions: Human betaherpesvirus 5, Davis, 168 h; how it was run: as §2
Human alphaherpesvirus 3 [3] = experiment: Antiviral activity against thymidine kinase deficient Varicella zoster virus infected in human HELF cells assessed as reduction in virus-induced cytopathogenicity incubated for 7 days by Giemsa staining based microscopic analysis; format: functional, organism-based; conditions: Human alphaherpesvirus 3, HELF, 168 h
Human alphaherpesvirus 3 [4] = experiment: Antiviral activity against thymidine kinase positive Varicella zoster virus infected in human HELF cells assessed as reduction in virus-induced cytopathogenicity incubated for 7 days by Giemsa staining based microscopic analysis; format: functional, organism-based; conditions: Human alphaherpesvirus 3, HELF, 168 h
[5] = Cytotoxicity against human HELF cells assessed as minimum cytotoxic concentration by observing alteration in cell morphology incubated for 3 days by microscopic analysis; format: cell-based; conditions: HELF cells
How it was run: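 Read-out is the minimum cytotoxic concentration (MCC): the lowest compound concentration giving a microscopically detectable change in cell morphology. Measured on confluent human embryonic lung (HEL) fibroblast cultures exposed to a range of compound concentrations.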

[6] = Cytotoxicity against human HELF cells assessed as reduction in cell viability incubated for 3 days by coulter counter method; format: cell-based; conditions: 72 h
How it was run: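 HEL cells seeded at 5 x 10^3/well and allowed to proliferate 24 h, then exposed to graded compound concentrations for 3 days at 37 °C. Cell number counted with a Coulter counter.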

Influenza A virus [7] = experiment: Antiviral activity against Influenza A virus (A/Ned/378/05(H1N1)) infected in dog MDCK cells assessed as reduction in virus-induced cytopathogenicity incubated for 7 days by microscopic analysis; format: functional, organism-based
Influenza A virus H3N2 [8] = experiment: Antiviral activity against Influenza A virus (A/HK/7/87(H3N2)) infected in dog MDCK cells assessed as reduction in virus-induced cytopathogenicity incubated for 7 days by microscopic analysis; format: functional, organism-based; conditions: A/Hong Kong/7/1987(H3N2)
Influenza B virus [9] = experiment: Antiviral activity against Influenza B virus (B/Ned/537/05) infected in dog MDCK cells assessed as reduction in virus-induced cytopathogenicity incubated for 7 days by microscopic analysis; format: functional, organism-based
Influenza A virus [10] = experiment: Antiviral activity against Influenza A virus (A/Ned/378/05(H1N1)) infected in dog MDCK cells assessed as reduction in virus-induced cytopathogenicity incubated for 7 days by MTS assay; format: functional, organism-based
Influenza A virus H3N2 [11] = experiment: Antiviral activity against Influenza A virus (A/HK/7/87(H3N2)) infected in dog MDCK cells assessed as reduction in virus-induced cytopathogenicity incubated for 7 days by MTS assay; format: functional, organism-based; conditions: A/Hong Kong/7/1987(H3N2)
Influenza B virus [12] = experiment: Antiviral activity against Influenza B virus (B/Ned/537/05) infected in dog MDCK cells assessed as reduction in virus-induced cytopathogenicity incubated for 7 days by MTS assay; format: functional, organism-based
Human alphaherpesvirus 1 [13] = experiment: Antiviral activity against Herpes simplex virus 1 KOS infected in human HELF cells assessed as reduction in virus-induced cytopathogenicity incubated for 7 days by microscopic analysis; format: functional, organism-based; conditions: strain KOS
Human alphaherpesvirus 2 = experiment: Antiviral activity against Herpes simplex virus 2 G infected in human HELF cells assessed as reduction in virus-induced cytopathogenicity incubated for 7 days by microscopic analysis; format: functional, organism-based
Human alphaherpesvirus 1 [14] = experiment: Antiviral activity against Herpes simplex virus 1 TK-KOS-ACV infected in human HELF cells assessed as reduction in virus-induced cytopathogenicity incubated for 7 days by microscopic analysis; format: functional, organism-based
Human adenovirus 2 = experiment: Antiviral activity against Human adenovirus 2 infected in human HELF cells assessed as reduction in virus-induced cytopathogenicity incubated for 7 days by microscopic analysis; format: functional, organism-based
Human coronavirus 229E = experiment: Antiviral activity against Human coronavirus 229E infected in human HELF cells assessed as reduction in virus-induced cytopathogenicity incubated for 7 days by microscopic analysis; format: functional, organism-based
Coxsackievirus B4 = experiment: Antiviral activity against Human coxsackievirus B4 infected in vero cells assessed as reduction in virus-induced cytopathogenicity incubated for 7 days by microscopic analysis; format: functional, organism-based
Reovirus sp. = experiment: Antiviral activity against Reovirus infected in vero cells assessed as reduction in virus-induced cytopathogenicity incubated for 7 days by microscopic analysis; format: functional, organism-based
Sindbis virus = experiment: Antiviral activity against Sindbis virus infected in vero cells assessed as reduction in virus-induced cytopathogenicity incubated for 7 days by microscopic analysis; format: functional, organism-based
[15] = Cytotoxicity against dog MDCK cells assessed as minimum cytotoxic concentration by observing alteration in cell morphology incubated for 3 days by microscopic analysis; format: cell-based, Canis lupus familiaris
MDCK = experiment: Cytotoxicity against dog MDCK cells assessed as reduction in cell viability incubated for 3 days by coulter counter method; format: cell-based, Canis lupus familiaris; conditions: mdck, 72 h
[16] = Influenza A virus, A/Ned/378/05(H1N1), MDCK, 168 h

SMILES	IC50 (A549)	IC50 (CFPAC-1)	IC50 (HCT-116)	IC50 (HeLa)	IC50 (HepG2)	IC50 (MCF7)	IC50 (SW-620)	IC50 (HFF)	EC50 (Cytomegalovirus [1])	EC50 (Cytomegalovirus [2])	EC50 (Human alphaherpesvirus 3 [3])	EC50 (Human alphaherpesvirus 3 [4])	MCC at 72 h [5]	CC50 [6]	Activity (Influenza A virus [7])	Activity (Influenza A virus H3N2 [8])	Activity (Influenza B virus [9])	Activity (Influenza A virus [10])	Activity (Influenza A virus H3N2 [11])	Activity (Influenza B virus [12])	other results
COc1ccccc1-c1cn(C/C=C2\OC(=O)C(OCc3ccccc3)=C2OCc2ccccc2)nn1	> 100 µM	> 100 µM	> 100 µM	> 100 µM	> 100 µM	> 100 µM	> 100 µM	> 100 µM	> 100 µM	10.8 µM	> 20 µM	> 100 µM	100 µM	4.29 µM	inactive	inactive	inactive	inactive	inactive	inactive	Activity (Human alphaherpesvirus 1 [13]): inactive; Activity (Human alphaherpesvirus 2): inactive; Activity (Human alphaherpesvirus 1 [14]): inactive; Activity (Human adenovirus 2): inactive; Activity (Human coronavirus 229E): inactive; Activity (Coxsackievirus B4): inactive; Activity (Reovirus sp.): inactive; Activity (Sindbis virus): inactive
COc1ccc(-c2cn(C/C=C3\OC(=O)C(OCc4ccccc4)=C3OCc3ccccc3)nn2)cc1	> 100 µM	> 100 µM	> 100 µM	> 100 µM	> 100 µM	39.1 µM	> 100 µM	> 100 µM	20 µM	5.74 µM	> 100 µM	> 100 µM	> 100 µM	> 100 µM	inactive	inactive	inactive	inactive	inactive	inactive	Activity (Human alphaherpesvirus 1 [13]): inactive; Activity (Human alphaherpesvirus 2): inactive; Activity (Human alphaherpesvirus 1 [14]): inactive; Activity (Human adenovirus 2): inactive; Activity (Human coronavirus 229E): inactive; Activity (Coxsackievirus B4): inactive; Activity (Reovirus sp.): inactive; Activity (Sindbis virus): inactive
Cc1ccc(-c2cn(C/C=C3\OC(=O)C(OCc4ccccc4)=C3OCc3ccccc3)nn2)cc1	> 100 µM	> 100 µM	> 100 µM	7.48 µM	> 100 µM	> 100 µM	> 100 µM	> 100 µM	8.94 µM	5.66 µM	27.6 µM	> 4 µM	20 µM	> 100 µM	inactive	inactive	inactive	inactive	inactive	inactive	Activity (Human alphaherpesvirus 1 [13]): inactive; Activity (Human alphaherpesvirus 2): inactive; Activity (Human alphaherpesvirus 1 [14]): inactive; Activity (Human adenovirus 2): inactive; Activity (Human coronavirus 229E): inactive; Activity (Coxsackievirus B4): inactive; Activity (Reovirus sp.): inactive; Activity (Sindbis virus): inactive
CC(C)(C)c1cn(C/C=C2\OC(=O)C(OCc3ccccc3)=C2OCc2ccccc2)nn1	5.25 µM	> 100 µM	47.3 µM	> 100 µM	62.2 µM	4.93 µM	20.7 µM	49.9 µM	8.94 µM	5.2 µM	10 µM	11.7 µM	100 µM	55.5 µM	inactive	inactive	inactive	inactive	inactive	inactive	Activity (Human alphaherpesvirus 1 [13]): inactive; Activity (Human alphaherpesvirus 2): inactive; Activity (Human alphaherpesvirus 1 [14]): inactive; Activity (Human adenovirus 2): inactive; Activity (Human coronavirus 229E): inactive; Activity (Coxsackievirus B4): inactive; Activity (Reovirus sp.): inactive; Activity (Sindbis virus): inactive
CC(N)C12CC3CC(CC(C3)C1)C2 (stereo not given) [RIMANTADINE]	–	–	–	–	–	–	–	–	–	–	–	–	–	–	–	–	–	–	–	–	EC50 (Influenza A virus [7]; [16]): > 200 µM; EC50 (Influenza A virus H3N2 [8]; 168 h): 10 nM; EC50 (Influenza B virus [9]; 168 h): > 200 µM; EC50 (Influenza A virus [10]; [16]): > 200 µM; EC50 (Influenza A virus H3N2 [11]; 168 h): 10 nM; EC50 (Influenza B virus [12]; 168 h): > 200 µM; MCC at 72 h [15]: > 200 µM; CC50 (MDCK): > 200 µM
